Here are results for 13 molecules from ChEMBL document CHEMBL1144767, “Characterization of chemical libraries for luciferase inhibitory activity” (J Med Chem, 2008).

The term IC50 denotes the point on the concentration scale where inhibition reaches its midpoint. As a reminder, the inhibition is the share of the control response that was lost under treatment.

Molecules are shown by their SMILES. Calls of active or inactive are those of the source. The calls are words filed in the database; no cut-off is given here.

The target of experiment [1] is T1, Luciferin 4-monooxygenase (Photinus pyralis, UniProt P08659). The experiment is described as follows: Inhibition of Photinus pyralis luciferase by PK-Light assay.
T1 sequence (P08659 whole entry): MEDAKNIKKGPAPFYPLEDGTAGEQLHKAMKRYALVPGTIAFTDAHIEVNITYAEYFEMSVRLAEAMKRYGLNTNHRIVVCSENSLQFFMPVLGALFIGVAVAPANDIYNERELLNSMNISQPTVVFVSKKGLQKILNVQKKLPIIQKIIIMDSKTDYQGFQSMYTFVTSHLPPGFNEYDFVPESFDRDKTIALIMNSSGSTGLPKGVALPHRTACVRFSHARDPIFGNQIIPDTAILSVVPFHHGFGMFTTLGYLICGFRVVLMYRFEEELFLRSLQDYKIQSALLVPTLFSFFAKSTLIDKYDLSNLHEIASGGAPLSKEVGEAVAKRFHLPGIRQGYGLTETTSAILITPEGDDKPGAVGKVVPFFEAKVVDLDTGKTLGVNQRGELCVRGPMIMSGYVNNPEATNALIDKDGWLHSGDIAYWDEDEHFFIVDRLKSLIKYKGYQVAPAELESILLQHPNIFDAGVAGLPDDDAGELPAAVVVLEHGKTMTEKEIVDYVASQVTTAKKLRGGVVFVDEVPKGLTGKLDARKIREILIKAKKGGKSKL
The target of experiment [2] is T1, Luciferin 4-monooxygenase. Briefly: Inhibition of Photinus pyralis luciferase.
The target of experiment [3] is T1, Luciferin 4-monooxygenase. The experiment is described as follows: Inhibition of Photinus pyralis luciferase by Easy lite assay. The method in brief: (§1)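 Detection by 2 µL of EasyLite or Kinase-Glo reagent (Kinase-Glo containing P. pennsylvanica luciferase). 1536-well luminescence. 16 two-fold concentrations, duplicate wells, repeated on two or three days.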
The target of experiment [4] is T2, Luciferin 4-monooxygenase (Photuris pensylvanica) (UniProt Q27757).
T2 sequence (whole entry): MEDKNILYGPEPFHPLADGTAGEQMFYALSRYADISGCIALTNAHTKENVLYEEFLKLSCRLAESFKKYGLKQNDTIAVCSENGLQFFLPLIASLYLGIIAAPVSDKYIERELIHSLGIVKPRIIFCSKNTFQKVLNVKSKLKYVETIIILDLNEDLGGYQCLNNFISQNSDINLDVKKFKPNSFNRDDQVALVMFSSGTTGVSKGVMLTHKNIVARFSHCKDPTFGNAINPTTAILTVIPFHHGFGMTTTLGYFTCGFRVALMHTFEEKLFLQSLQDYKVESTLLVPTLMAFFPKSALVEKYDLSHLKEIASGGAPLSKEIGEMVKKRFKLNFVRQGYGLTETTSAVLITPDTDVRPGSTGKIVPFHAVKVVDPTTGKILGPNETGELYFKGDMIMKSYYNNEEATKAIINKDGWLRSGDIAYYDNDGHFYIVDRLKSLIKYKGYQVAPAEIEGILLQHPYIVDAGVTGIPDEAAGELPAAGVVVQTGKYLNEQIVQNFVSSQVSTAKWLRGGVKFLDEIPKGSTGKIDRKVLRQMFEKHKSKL
Briefly: (§2) Inhibition of luciferase Photuris pennsylvanica by Promega Kinase-Glo assay. The method in brief:
as §1
On the technique in general: Kinase-Glo measures the ATP left after a reaction by luminescence.

Experiment [5] addresses T1, Luciferin 4-monooxygenase. The experiment is described as follows: (§3) Inhibition of Photinus pyralis luciferase by Steady-Glo reporter gene assay. The method in brief:
(§4)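 5 nM purified P. pyralis luciferase in SteadyGlo or BrightGlo reporter-gene reagent; no extra ATP or D-luciferin added. 1536-well luminescence. Curves from 16 two-fold concentrations in duplicate, repeated on two or three separate days.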
Background: A reporter such as luciferase makes a cellular process visible.

Experiment [6] concerns the target T1, Luciferin 4-monooxygenase. Briefly: (§5) Inhibition of Photinus pyralis luciferase by BrightGlo reporter gene assay. Summed up:
as §4

The target of experiment [7] is T2, Luciferin 4-monooxygenase (Photuris pensylvanica). Briefly: Inhibition of Photuris pennsylvanica luciferase at 57 uM by Promega Kinase-Glo assay.
In experiment [8] the target is T3, Luciferin 4-monooxygenase (Photuris pensylvanica, UniProt Q27757).
T3 sequence (Q27757 whole entry): T2 sequence (whole entry)
Described as §2. The method in brief: as §1

Experiment [9] addresses Luciferin 4-monooxygenase (Photinus pyralis) (UniProt P08659). The experiment is described as §3. The method in brief: as §4
The target is the same in experiment [10]. Described as §5. Summed up: as §4
Experiment [11] can be described thus: Inhibition of Renilla reniformis luciferase.
The target in experiment [12] is Luciferin 4-monooxygenase (Photinus pyralis) (UniProt P08659). The experiment is described as follows: Inhibition of Photinus pyralis luciferase at 0.04 uM.
Sequence of Luciferin 4-monooxygenase (Photinus pyralis) (P08659 whole entry): as the sequence (P08659 whole entry) above
For experiment [13] the target is unchanged. The experiment is described as follows: Inhibition of Photinus pyralis luciferase at 3 uM.
Experiment [14] has the same target. The experiment is described as follows: Inhibition of Photinus pyralis luciferase at 1 uM.
Experiment [15] has the same target. The experiment is described as follows: Inhibition of […] luciferase at 100 uM. Summed up:
(§6)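 Light attenuation in two-chamber quartz cuvette at room temperature. One half holds the reaction, the other holds compound in the same buffer. Firefly reaction: 100 µM ATP and D-luciferin, 100 nM enzyme, 5 nm slit. Renilla reaction: 50 µM coelenterazine, 100 nM enzyme, 10 nm slit. Emission scanned 400–700 nm in 2 nm steps, 0.1 s integration. Compounds 2-fold diluted from 100 µM.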

For experiment [16] the target is unchanged. Briefly: Inhibition of […] luciferase at 20 uM assessed as quenching of luminescence. Set-up: scale not given: the % may be the effect or the level left. The method in brief:
as §6

In another experiment the test system is Renilla reniformis. Briefly: Inhibition of Renilla reniformis luciferase at 20 uM assessed as quenching of luminescence. More on the design: scale not given: the % may be the effect or the level left. The method in brief: as §6

Take `Cc1ccc(C(=O)Nc2nc3ccc(S(C)(=O)=O)cc3s2)s1`: the IC50 in experiment [1] is 5.4 µM; in experiment [2], 1.1 µM; in experiment [3], 3.2 µM; in experiment [5] it was 10 µM; in [6] it was 13.3 µM. Further, the outcome in experiment [4] and in [7] was inactive.
Take `CCOc1ccc(-c2cc(C(=O)N3CCN(C)CC3)c3ccccc3n2)cc1`: the IC50 is 2.4 µM in experiment [1]; 1.3 µM in [2]; 1.1 µM in experiment [3]; greater than 50 µM in [8]; greater than 25 µM in experiment [11]. Further, the outcome in [9] and in experiment [10] was inactive.
On to `CCN(CC)c1ccc2cc(-c3nc4ccccc4[nH]3)c(=O)oc2c1`, for which the IC50 is 0.38 µM in experiment [1]; 0.24 µM in experiment [2]; 14 µM in experiment [3]; 16 µM in [8]; 0.12 µM in experiment [5]; 0.4 µM in [6]. Further, in experiment [11], the IC50 is 5.3 µM. In addition, the inhibition in experiment [12] was determined as 100%.
Consider `Cc1ccc(-c2cc(C(=O)N3CCN(c4ncccn4)CC3)c3ccccc3n2)cc1`, for which the result in experiment [9] and in experiment [10] was inactive. In addition, in experiment [11], the IC50 is greater than 25 µM.
Take `CCOc1ccc(-c2cc(C(=O)N3CCN(c4ccccn4)CC3)c3ccccc3n2)cc1`: the result in experiment [9] and in experiment [10] was inactive. The molecule further yielded an IC50 in [11] of 11 µM.
As for `COc1ccc(-c2cc3ccc(OCc4nn[nH]n4)cc3oc2=O)cc1`, the IC50 stood at 5.4 µM in experiment [1]; 1.1 µM in experiment [2]; 3.2 µM in experiment [3]; 10 µM in experiment [5]; 13.3 µM in [6]. Further, in experiment [4], the result was inactive. In experiment [13], the inhibition stood at 100%.
Regarding `CCOc1ccc(-c2cc(C(=O)N3CCC4(CC3)OCCO4)c3ccccc3n2)cc1`, the IC50 was 1.4 µM in experiment [1]; 0.7 µM in experiment [2]; 1 µM in experiment [3]; greater than 50 µM in experiment [8]; 11 µM in [11]. Also, the result in experiment [9] and in [10] was inactive.
Consider `CCN(CC)c1ccc2cc(-c3nc4ccccc4n3C)c(=O)oc2c1`, for which the inhibition in experiment [14] came out at 28%.
Take `Clc1cccc(/C=N\C=N\c2cccc(Cl)c2)c1`: the IC50 was 7.8 µM in [1], 4.5 µM in experiment [2], 11.4 µM in experiment [3] and greater than 50 µM in experiment [11]. Also, the result in experiment [4], in [9] and in experiment [10] was inactive.
As for `Cc1ccc(O)c(/N=N/c2ccccc2)n1`, the IC50 in [1] worked out at 1.7 µM; in experiment [2], 4.5 µM; in [3] it was 1.26 µM; in experiment [8] it was 1.8 µM; in experiment [5], 1.6 µM; in experiment [6], 2 µM. It took 36 µM to reach half-maximal inhibition in [11] (IC50). Also, the result in [15] was inactive.
For `CN(C)c1ccc(/C=C2\C(=O)Nc3ccccc32)cc1`, in experiment [4], the result was inactive. Besides, the half-inhibitory concentration (IC50) in experiment [11] is 19 µM.
For `Cc1cc(-c2ccc(/N=N/c3ccc4c(S(=O)(=O)O)cc(S(=O)(=O)O)c(N)c4c3O)c(C)c2)ccc1/N=N/c1ccc2c(S(=O)(=O)O)cc(S(=O)(=O)O)c(N)c2c1O` [EVANS BLUE], the IC50 in [1] was 6.9 µM; in [2] it was 1.7 µM; in experiment [3], 7.6 µM; in [8], 20 µM; in experiment [5] it was 22 µM; in [6], 17 µM. Further, in experiment [11], half-maximal inhibition (IC50) required 10 µM. In addition, the Activity (in experiment [16]; in the experiment on Renilla reniformis) was 50% throughout.
In the case of `CCOC(=O)N1CCN(C(=O)c2cc(-c3ccc(OCC)cc3)nc3ccccc23)CC1`, the IC50 in [1] is 1.4 µM; in [2] it was 0.9 µM; in experiment [3] it was 1 µM; in experiment [8] it was greater than 50 µM; in experiment [11], 20 µM. Moreover, the outcome in [9] and in experiment [10] was inactive.
